Assay results: paper PMC3581696 (The Journal of General Physiology, 2013)
Several values for one entry are separate records, joined by “and”; a condition that tells them apart may be missing. Identical values can stand only once.

Columns and labels:
mEAG1 channel = molecular target: T1, mEAG1 channel (Mus musculus, UniProt Q60603); test: Outside-out patch-clamp of mEAG1 channels expressed in Xenopus oocytes; format: cell-based; conditions: 10 µM fisetin; outside-out patches; n = 4
T1 sequence (Q60603 1-989): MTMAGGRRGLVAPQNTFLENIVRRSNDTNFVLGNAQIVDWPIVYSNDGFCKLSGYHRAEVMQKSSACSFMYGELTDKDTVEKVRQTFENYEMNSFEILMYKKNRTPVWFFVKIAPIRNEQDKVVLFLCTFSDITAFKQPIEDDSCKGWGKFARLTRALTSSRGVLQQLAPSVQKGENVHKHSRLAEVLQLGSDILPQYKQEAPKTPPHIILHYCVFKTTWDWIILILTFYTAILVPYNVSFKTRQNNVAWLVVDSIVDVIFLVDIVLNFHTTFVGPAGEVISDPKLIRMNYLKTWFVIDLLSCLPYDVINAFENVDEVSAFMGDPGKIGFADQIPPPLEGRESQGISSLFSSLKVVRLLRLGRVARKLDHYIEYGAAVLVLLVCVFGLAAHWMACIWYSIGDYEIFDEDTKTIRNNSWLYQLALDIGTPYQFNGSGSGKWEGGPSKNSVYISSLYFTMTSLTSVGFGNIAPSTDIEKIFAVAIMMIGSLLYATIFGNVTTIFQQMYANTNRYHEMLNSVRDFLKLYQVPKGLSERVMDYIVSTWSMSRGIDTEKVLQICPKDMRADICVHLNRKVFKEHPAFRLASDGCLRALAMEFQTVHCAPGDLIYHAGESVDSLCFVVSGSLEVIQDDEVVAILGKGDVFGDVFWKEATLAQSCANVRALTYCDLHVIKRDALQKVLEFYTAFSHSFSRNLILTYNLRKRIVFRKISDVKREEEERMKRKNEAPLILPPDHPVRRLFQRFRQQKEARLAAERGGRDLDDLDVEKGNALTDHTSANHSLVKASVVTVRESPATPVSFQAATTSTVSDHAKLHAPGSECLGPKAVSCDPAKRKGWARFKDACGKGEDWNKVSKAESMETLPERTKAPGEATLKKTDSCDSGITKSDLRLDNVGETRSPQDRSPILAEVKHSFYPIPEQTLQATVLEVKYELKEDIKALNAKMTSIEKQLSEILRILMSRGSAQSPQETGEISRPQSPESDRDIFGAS
Summary of the method: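 Outside-out patches were excised from Xenopus oocytes expressing mouse EAG1. Bath and pipette solutions were 130 mM KCl, 10 mM HEPES, 0.2 mM EDTA, pH 7.2. Patches were exposed to 10 µM flavonoid. The shift in V1/2 was taken from Boltzmann fits of tail-current conductance–voltage relationships.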

mEAG1 Δ821–989 channels = molecular target: T2, mEAG1 Δ821–989 channels (Mus musculus, UniProt Q60603); test: Inside-out patch-clamp of post-CNBHD deletion mutant channels; format: cell-based; conditions: with 30 µM fisetin
T2 sequence (Q60603 1-820): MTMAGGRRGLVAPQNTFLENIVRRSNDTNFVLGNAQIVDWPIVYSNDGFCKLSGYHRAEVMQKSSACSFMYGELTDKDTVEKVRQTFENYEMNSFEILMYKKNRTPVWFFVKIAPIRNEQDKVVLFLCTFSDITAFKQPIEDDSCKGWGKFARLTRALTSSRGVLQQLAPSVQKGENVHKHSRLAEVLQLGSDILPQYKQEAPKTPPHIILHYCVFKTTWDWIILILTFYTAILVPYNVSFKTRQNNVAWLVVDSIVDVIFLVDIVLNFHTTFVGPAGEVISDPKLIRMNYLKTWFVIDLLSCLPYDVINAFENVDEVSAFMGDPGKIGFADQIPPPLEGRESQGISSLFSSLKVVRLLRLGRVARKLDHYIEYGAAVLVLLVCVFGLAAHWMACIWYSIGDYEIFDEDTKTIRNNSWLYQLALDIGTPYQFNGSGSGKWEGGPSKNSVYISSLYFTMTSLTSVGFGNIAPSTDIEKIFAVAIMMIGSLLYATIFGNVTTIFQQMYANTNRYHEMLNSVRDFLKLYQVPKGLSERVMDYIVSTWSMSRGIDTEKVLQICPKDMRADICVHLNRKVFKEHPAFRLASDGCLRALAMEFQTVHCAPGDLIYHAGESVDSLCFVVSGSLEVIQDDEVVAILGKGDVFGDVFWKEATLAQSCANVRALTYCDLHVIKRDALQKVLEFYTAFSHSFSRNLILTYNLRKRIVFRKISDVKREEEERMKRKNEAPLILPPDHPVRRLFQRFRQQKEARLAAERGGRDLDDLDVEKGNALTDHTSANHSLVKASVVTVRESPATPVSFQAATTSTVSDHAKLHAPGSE
Summary of the method: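 mEAG1 mutant cRNA was injected into defolliculated Xenopus oocytes, and the vitelline membrane was removed. Inside-out patches were bathed in symmetric 130 mM KCl, 10 mM HEPES, 0.2 mM EDTA, pH 7.2, holding at −100 mV. Steps of 0.1 s from −140 to +50 mV (10-mV increments) were followed by −120 mV tails, without or with 30 µM flavonoid. Peak tails were normalized and Boltzmann-fitted. Deactivation time constant came from single-exponential fits of the −120 mV tail after +50 mV; two-tailed t test.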

[1] = molecular target: T3, Y699A mutant CNBHD from mEAG1 (Mus musculus, UniProt Q60603, Y699A); test: Fisetin fluorescence anisotropy binding assay, Y699A CNBHD; conditions: Kd (apparent affinity), 5 µM fisetin, fit with Eq. 7
T3 sequence (Q60603 552-724 Y699A): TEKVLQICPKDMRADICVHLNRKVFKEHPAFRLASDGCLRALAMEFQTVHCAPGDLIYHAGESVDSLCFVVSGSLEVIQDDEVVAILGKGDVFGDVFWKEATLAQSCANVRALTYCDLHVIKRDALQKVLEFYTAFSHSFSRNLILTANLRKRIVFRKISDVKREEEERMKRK

`O=c1c(O)c(-c2ccc(O)c(O)c2)oc2cc(O)ccc12` [Fisetin, 2-(3,4-dihydroxyphenyl)-3,7-dihydroxychromen-4-one] was tested, and the “shift of the conductance–voltage relationship” value (mEAG1 channel) was −8.1 ± 2.3 mV, the “rate (time constant) of deactivation” value (mEAG1 Δ821–989 channels; at −120 mV, 3.4 ± 0.7 ms without, n = 4) was 6.7 ± 2.2 ms and the “time constant of deactivation (tail currents of Fig. 5 F)” value (mEAG1 Δ821–989 channels; tail at −120 mV after step to +50 mV, 5.2 ms without) was 13.4 ms. The “V1/2 (Boltzmann fit of the averaged conductance–voltage relationship)” value (mEAG1 Δ821–989 channels; −31.9 mV without, Fig. 5 E) was −50.6 mV, the “V1/2 of the conductance–voltage relationship” value (mEAG1 Δ821–989 channels; −36.4 ± 2.5 mV without, n = 4) was −51.1 ± 6.0 mV and the Kd [1] was 30 µM and ≥ 30 µM.
